# ChEMBL document CHEMBL2176870 (J Med Chem, 2012)
# Active and inactive are the calls of the source. The calls are words filed in the database; no cut-off is given here.
# Legend:
# [1] = Plasma clearance in Sprague-Dawley rat plasma at 2 x 50 mg/kg, iv; type: ADME, organism-based; parameters: dose 50 mg/kg, route intravenous
# Proteus mirabilis = experiment: Antibacterial activity against Proteus mirabilis; type: functional
# Moraxella catarrhalis = experiment: Antibacterial activity against Moraxella catarrhalis; type: functional
# Haemophilus influenzae = experiment: Antibacterial activity against Haemophilus influenzae; type: functional
# Neisseria gonorrhoeae = experiment: Antibacterial activity against Neisseria gonorrhoeae; type: functional
# Staphylococcus aureus [2] = experiment: Antibacterial activity against methicillin-resistant Staphylococcus aureus NRS384 assessed as killing activity at 600 to 1200 mg q8h with prolonged infusion of 2 hrs; type: functional, organism-based
# Staphylococcus aureus [3] = experiment: Antibacterial activity against methicillin-resistant Staphylococcus aureus NRS384 assessed as killing activity at 600 to 1200 mg q6h with prolonged infusion of 2 hrs; type: functional, organism-based
# Staphylococcus aureus [4] = experiment: Antibacterial activity against methicillin-resistant Staphylococcus aureus NRS385 infected in Swiss mouse; type: functional
# How it was run: (§1)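 Murine lethal systemic infection by intraperitoneal MRSA challenge. A single subcutaneous dose was given 5 min after infection.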
# Staphylococcus aureus [5] = experiment: Antibacterial activity against methicillin-resistant Staphylococcus aureus NRS384 infected in Swiss mouse; type: functional; how it was run: as §1
# Staphylococcus aureus [6] = experiment: Antibacterial activity against methicillin-resistant Staphylococcus aureus NRS382 infected in Swiss mouse; type: functional; how it was run: as §1
# Staphylococcus aureus [7] = experiment: Antibacterial activity against methicillin-resistant Staphylococcus aureus NRS385; type: functional
# How it was run: (§2)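 CLSI broth microdilution: serial 2-fold dilutions from 0.06 to 64 μg/mL in cation-adjusted Mueller–Hinton broth, inoculum 5 × 10^5 CFU/mL, 35 °C for 18 h. MIC is the lowest concentration with no visible growth.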
# Staphylococcus aureus [8] = experiment: Antibacterial activity against methicillin-resistant Staphylococcus aureus NRS384; type: functional; how it was run: as §2
# [9] = Terminal elimination half life in Sprague-Dawley rat lung at 2 x 50 mg/kg, iv; type: ADME, organism-based; parameters: dose 50 mg/kg, route intravenous; settings: read-out: beta t1/2 (converted)
# How it was run: (§3)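 Female Sprague–Dawley rats given two iv doses of 50 mg/kg. Levels measured in plasma, liver, kidney, brain, heart and lung. Cmax reported as ng/g for tissue and ng/mL for plasma; AUC(0–∞) as ng·h/mL. Half-life is the terminal elimination value.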
# [10] = Terminal elimination half life in Sprague-Dawley rat heart at 2 x 50 mg/kg, iv; type: ADME, organism-based; parameters: dose 50 mg/kg, route intravenous; settings: read-out: beta t1/2 (converted); how it was run: as §3
# [11] = Terminal elimination half life in Sprague-Dawley rat brain at 2 x 50 mg/kg, iv; type: ADME, organism-based; parameters: dose 50 mg/kg, route intravenous; settings: read-out: beta t1/2 (converted); how it was run: as §3
# [12] = Terminal elimination half life in Sprague-Dawley rat liver at 2 x 50 mg/kg, iv; type: ADME, organism-based; parameters: dose 50 mg/kg, route intravenous; settings: read-out: beta t1/2 (converted); how it was run: as §3
# [13] = Terminal elimination half life in Sprague-Dawley rat plasma at 2 x 50 mg/kg, iv; type: ADME, organism-based; parameters: dose 50 mg/kg, route intravenous; settings: read-out: beta t1/2 (converted); how it was run: as §3
# [14] = AUC (0 to infinity) in Sprague-Dawley rat brain at 2 x 50 mg/kg, iv; type: ADME, organism-based; parameters: time infinity, dose 50 mg/kg, route intravenous; how it was run: as §3
# [15] = AUC (0 to infinity) in Sprague-Dawley rat liver at 2 x 50 mg/kg, iv; type: ADME, organism-based; parameters: time infinity, dose 50 mg/kg, route intravenous; how it was run: as §3
# [16] = Cmax in Sprague-Dawley rat kidney at 2 x 50 mg/kg, iv; type: ADME, organism-based; parameters: dose 50 mg/kg, route intravenous; how it was run: as §3
# [17] = Cmax in Sprague-Dawley rat liver at 2 x 50 mg/kg, iv; type: ADME, organism-based; parameters: dose 50 mg/kg, route intravenous; how it was run: as §3
# [18] = Toxicity in iv dosed dog administered bid for 2 weeks; type: organism-based, Canis lupus familiaris; settings: in vivo
# How it was run: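 Dogs dosed iv twice daily for 14 days; NOAEL determined, with body weight monitored.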
# [19] = Toxicity in iv dosed rat; type: organism-based; settings: in vivo
# How it was run: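 Rats given a single intravenous dose for maximum tolerated dose. A separate 2-week study used twice-daily intravenous dosing, with NOAEL set from clinical findings and macroscopic and microscopic examination. Safety pharmacology used single intravenous injections up to 200 mg/kg, assessing central nervous system and respiratory functions.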
# [20] = Toxicity in iv dosed rat administered bid for 2 weeks; type: organism-based; settings: in vivo
# How it was run: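 Rats dosed iv twice daily for 14 days. NOAEL assessed from clinical findings and from macroscopic and microscopic examination.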
# Albumin = Albumin (Homo sapiens, UniProt P02768); experiment: Binding affinity to human serum albumin; type: ADME; settings: isolated protein
# [21] = Thermodynamic aqueous solubility of the compound in 1 to 5% of glucose; type: physicochemical; settings: 1 to 5% glucose in water; read-out: Therm_solubility
# How it was run: (§4)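 Solubility measured in an aqueous solution containing 20% hydroxypropyl-β-cyclodextrin together with 1–5% glucose.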
# [22] = Thermodynamic aqueous solubility of the compound in 20% hydroxypropyl-beta-cyclodextrin; type: physicochemical; settings: 20% hydroxypropyl-beta-cyclodextrin in water; read-out: Therm_solubility; how it was run: as §4
# [23] = Thermodynamic aqueous solubility of the compound at pH 7.4; type: physicochemical; settings: buffer, read-out: Therm_solubility
# Staphylococcus aureus [24] = experiment: Antibacterial activity against methicillin-susceptible Staphylococcus aureus; type: functional
# [25] = Cytotoxicity against human HepG2 cells; type: cell-based; settings: read-out: ED50 (the source's name)
# [26] = molecular target: T1, Enoyl-[acyl-carrier-protein] reductase [NADPH] FabI (Staphylococcus aureus, UniProt Q6GI75); experiment: Inhibition of Staphylococcus aureus recombinant FabI using trans-2-octenoyl N-acetylcysteamine thioester as substrate preincubated for 60 mins
# T1 sequence (Q6GI75 whole entry): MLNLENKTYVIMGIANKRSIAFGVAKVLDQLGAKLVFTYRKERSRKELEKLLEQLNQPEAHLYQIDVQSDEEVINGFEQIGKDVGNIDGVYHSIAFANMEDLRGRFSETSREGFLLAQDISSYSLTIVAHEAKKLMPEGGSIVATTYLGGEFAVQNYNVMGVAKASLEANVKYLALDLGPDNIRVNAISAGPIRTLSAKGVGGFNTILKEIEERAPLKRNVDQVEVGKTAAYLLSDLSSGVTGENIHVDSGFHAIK
# How it was run: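 Recombinant S. aureus FabI (2 nM) in 50 mM ADA pH 6.5, 1 mM DTT, 0.006% Triton X-100, 50 mM NaCl. Preincubated 60 min at room temperature with 40 μM NADPH, 10 μM NADP+ and inhibitor in DMSO. Reaction started with 100 μM t-o-NAC. Inhibition versus untreated samples; IC50 by Langmuir fit.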
# Streptococcus pneumoniae = experiment: Antibacterial activity against Streptococcus pneumoniae D39 after 18 hrs by broth microdilution method; type: functional; settings: D39, 18 h
# How it was run: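 CLSI broth microdilution with 2-fold dilutions from 0.06 to 64 μg/mL. Cation-adjusted Mueller–Hinton broth with 2.5% lysed horse blood, inoculum 5 × 10^5 CFU/mL, grown at 35 °C for 18 h in 5% CO2. MIC is the lowest concentration showing no visible growth.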
# Enterococcus faecalis = experiment: Antibacterial activity against Enterococcus faecalis ATCC 29212 after 18 hrs by broth microdilution method; type: functional; settings: ATCC 29212, 18 h
# How it was run: (§5)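 CLSI broth microdilution with serial 2-fold dilutions from 0.06 to 64 μg/mL. Cation-adjusted Mueller–Hinton broth, inoculum 5 × 10^5 CFU/mL, incubated at 35 °C for 18 h. MIC taken as the lowest concentration with no visible growth.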
# Rattus norvegicus = experiment: Toxicity in rat assessed as effect on central nervous system and respiratory functions up to 200 mg/kg, iv; type: organism-based; parameters: dose 200 mg/kg, route intravenous; settings: in vivo
# How it was run: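 Safety pharmacology in rats given single iv injections up to 200 mg/kg. Clinical signs, central nervous system effects and respiratory function were monitored.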
# Escherichia coli = experiment: Antibacterial activity against Escherichia coli C7 after 18 hrs by broth microdilution method; type: functional; settings: C7, 18 h
# Staphylococcus aureus [27] = experiment: Antibacterial activity against Staphylococcus aureus CIP54.146 after 18 hrs by broth microdilution method; type: functional; settings: CIP54.146, 18 h; how it was run: as §5
# Staphylococcus aureus [28] = experiment: Antibacterial activity against community acquired methicillin-resistant Staphylococcus aureus; type: functional
# Chain of Albumin (P02768 whole entry): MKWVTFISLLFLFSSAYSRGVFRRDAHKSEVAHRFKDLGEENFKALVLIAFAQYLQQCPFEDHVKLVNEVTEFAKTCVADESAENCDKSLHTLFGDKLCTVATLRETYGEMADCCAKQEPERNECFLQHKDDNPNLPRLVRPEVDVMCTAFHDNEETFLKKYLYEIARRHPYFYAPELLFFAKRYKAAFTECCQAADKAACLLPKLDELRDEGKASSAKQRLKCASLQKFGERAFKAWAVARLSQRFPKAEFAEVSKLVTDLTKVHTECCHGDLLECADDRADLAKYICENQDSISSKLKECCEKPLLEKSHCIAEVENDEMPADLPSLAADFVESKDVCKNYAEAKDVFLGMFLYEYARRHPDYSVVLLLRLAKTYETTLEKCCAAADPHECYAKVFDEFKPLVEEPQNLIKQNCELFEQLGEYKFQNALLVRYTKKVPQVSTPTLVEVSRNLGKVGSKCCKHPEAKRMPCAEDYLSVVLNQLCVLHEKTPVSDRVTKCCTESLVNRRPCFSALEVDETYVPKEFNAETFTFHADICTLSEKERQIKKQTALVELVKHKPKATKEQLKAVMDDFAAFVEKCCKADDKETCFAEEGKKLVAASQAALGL
smiles,measurement,setting,value
CCc1cc(O)c(Oc2ccc(C(N)=O)cc2F)cc1F,clearance,[1],107 mL/min/kg
same,MIC90,Proteus mirabilis,2 µg/mL
same,MIC90,Moraxella catarrhalis,2 µg/mL
same,MIC90,Haemophilus influenzae,0.5 µg/mL
same,MIC90,Neisseria gonorrhoeae,0.25 µg/mL
same,Activity,Staphylococcus aureus [2],Active
same,Activity,Staphylococcus aureus [3],Active
same,ED50,Staphylococcus aureus [4],28.3 mg/kg
same,ED50,Staphylococcus aureus [5],45.1 mg/kg
same,ED50,Staphylococcus aureus [6],19.3 mg/kg
same,MIC,Staphylococcus aureus [7],0.06 µg/mL
same,MIC,Staphylococcus aureus [8],0.06 µg/mL
same,half-life,[9],5.9 h
same,half-life,[10],5 h
same,half-life,[11],4.2 h
same,half-life,[12],9.2 h
same,half-life,[13],4.9 h
same,AUC(0-inf),[14],27600 ng·h/mL
same,AUC(0-inf),[15],105000 ng·h/mL
same,Cmax,[16],63000 ng/g
same,Cmax,[17],51700 ng/g
same,NOAEL at 336 h,[18],100 mg/kg/day
same,MTD,[19],> 200 mg/kg
same,NOAEL at 336 h,[20],200 mg/kg/day
same,Activity,Albumin,95%
same,solubility thermodynamic,[21],11.3 mg/mL
same,solubility thermodynamic,[22],11.3 mg/mL
same,solubility thermodynamic,[23],0.02 mg/mL
same,MIC90,Staphylococcus aureus [24],0.06 µg/mL
same,CC50,[25],> 32 µg/mL
same,IC50,[26],12 nM
same,MIC,Streptococcus pneumoniae,> 32 µg/mL
same,MIC,Enterococcus faecalis,> 32 µg/mL
same,Activity,Rattus norvegicus,Non-toxic
same,MIC,Escherichia coli,0.5 µg/mL
same,MIC,Staphylococcus aureus [27],0.062 µg/mL
same,MIC90,Staphylococcus aureus [28],≤ 0.03 µg/mL
